Laboratory results reported in ChEMBL document CHEMBL1143758, “Antitumor studies. part 3: design, synthesis, antitumor activity, and molecular docking study of novel 2-methylthio-, 2-amino-, and 2-(N-substituted amino)-10-alkyl-2-deoxo-5-deazaflavins” (Bioorg Med Chem, 2007).
Converted amounts (≈) assume the structure as drawn.

Experiments:
[1] = test system: CCRF-HSB-2; test: Antitumor activity against human CCRF-HSB2 cells by modified MTT assay; format: functional, cell-based
[2] = test system: KB; test: Antitumor activity against human KB cells by modified MTT assay; format: functional, cell-based
[3] = test system: Human alphaherpesvirus 1; test: Antiviral activity against HSV1 in HELF cells assessed as reduction of virus plaque formation; format: functional; settings: Human alphaherpesvirus 1, HELF; read-out: ED50 (the source's name)
In short: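 In vitro plaque-reduction test against HSV-1, run with an acyclovir positive control. The value is reported as ED50, the minimum concentration that reduces virus plaque formation by 50%.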

Structure (SMILES)	IC50 [1] [µg/mL]	IC50 [2] [µg/mL]	EC50 [3] [µg/mL]
COc1ccc2c(c1)cc1c(=O)nc(N(C)C)nc-1n2C	35.6 (≈ 125 µM)	23.6 (≈ 83 µM)	–
Cc1ccc2c(c1)cc1c(=O)nc(N3CCCCC3)nc-1n2C	25.2 (≈ 81.7 µM)	32.7 (≈ 106 µM)	–
CCCCNc1nc2n(C)c3ccccc3cc-2c(=O)n1	6.04 (≈ 21.4 µM)	7.31 (≈ 25.9 µM)	–
COc1ccc2cc3c(=O)nc(N(C)CCO)nc-3n(C)c2c1	39 (≈ 124 µM)	36 (≈ 115 µM)	–
CSc1nc2n(C)c3ccc(Cl)cc3cc-2c(=O)n1	9.87 (≈ 33.8 µM)	21.5 (≈ 73.7 µM)	–
CCn1c2nc(SC)nc(=O)c-2cc2ccccc21	7.07 (≈ 26.1 µM)	5.42 (≈ 20 µM)	20 (≈ 73.7 µM)
CCCCCCCCNc1nc2n(C)c3ccccc3cc-2c(=O)n1	8.9 (≈ 26.3 µM)	7.9 (≈ 23.3 µM)	–
CSc1nc2n(C)c3cc(C)c(C)cc3cc-2c(=O)n1	7.06 (≈ 24.7 µM)	11.4 (≈ 39.9 µM)	–
CN(C)c1nc2n(C)c3ccccc3cc-2c(=O)n1	22.6 (≈ 88.9 µM)	20.1 (≈ 79 µM)	–
COc1ccc(OC)c2c1cc1c(=O)nc(SC)nc-1n2C	4.84 (≈ 15.3 µM)	8.75 (≈ 27.6 µM)	20 (≈ 63 µM)
Cc1ccc2c(c1)cc1c(=O)nc(N(C)C)nc-1n2C	16.4 (≈ 61.1 µM)	24.8 (≈ 92.4 µM)	–
CCn1c2nc(N(C)C)nc(=O)c-2cc2ccccc21	1.96 (≈ 7.3 µM)	3.96 (≈ 14.8 µM)	–
Cc1cc2cc3c(=O)nc(N4CCOCC4)nc-3n(C)c2cc1C	6 (≈ 18.5 µM)	8.8 (≈ 27.1 µM)	–
CN1CCN(c2nc3n(C)c4ccc(Cl)cc4cc-3c(=O)n2)CC1	7.4 (≈ 21.5 µM)	16.6 (≈ 48.3 µM)	–
CSc1nc2n(C)c3ccccc3cc-2c(=O)n1	1.91 (≈ 7.42 µM)	1.97 (≈ 7.66 µM)	0.8 (≈ 3.11 µM)
CCn1c2nc(N(C)CCO)nc(=O)c-2cc2cc(C)ccc21	9.5 (≈ 30.4 µM)	25.1 (≈ 80.4 µM)	–
CCn1c2nc(NCCO)nc(=O)c-2cc2ccccc21	11.3 (≈ 39.7 µM)	14 (≈ 49.2 µM)	–
Cn1c2nc(N3CCCCC3)nc(=O)c-2cc2cc(Cl)ccc21	69.4 (≈ 211 µM)	82.6 (≈ 251 µM)	–
CCn1c2nc(SC)nc(=O)c-2cc2cc(C)ccc21	1.82 (≈ 6.38 µM)	1.73 (≈ 6.06 µM)	4 (≈ 14 µM)

Structure (SMILES)	IC50 [1] [µg/mL]	IC50 [2] [µg/mL]	EC50 [3] [µg/mL]
CN(C)c1nc2n(C)c3ccc(Cl)cc3cc-2c(=O)n1	46.4 (≈ 161 µM)	58.5 (≈ 203 µM)	–
Cn1c2nc(N3CCOCC3)nc(=O)c-2cc2ccccc21	> 100	68.1 (≈ 230 µM)	–
COc1ccc2c(c1)cc1c(=O)[nH]c(=O)nc-1n2C	37.1 (≈ 144 µM)	10 (≈ 38.9 µM)	–
Cn1c2nc(N3CCOCC3)nc(=O)c-2cc2cc(Cl)ccc21	96.1 (≈ 291 µM)	52.7 (≈ 159 µM)	–
COc1ccc2c(c1)cc1c(=O)nc(N3CCN(C)CC3)nc-1n2C	12.6 (≈ 37.1 µM)	27 (≈ 79.6 µM)	–
CN1CCN(c2nc3n(C)c4ccccc4cc-3c(=O)n2)CC1	5.9 (≈ 19.1 µM)	8.44 (≈ 27.3 µM)	–
COc1ccc2cc3c(=O)nc(SC)nc-3n(C)c2c1	5.92 (≈ 20.6 µM)	7.69 (≈ 26.8 µM)	–
CSc1nc2n(C)c3c(C)cccc3cc-2c(=O)n1	15.3 (≈ 56.4 µM)	12 (≈ 44.2 µM)	–
CN(CCO)c1nc2n(C)c3ccccc3cc-2c(=O)n1	34.9 (≈ 123 µM)	34.3 (≈ 121 µM)	–
Cc1ccc2c(c1)cc1c(=O)nc(N)nc-1n2C	14.3 (≈ 59.5 µM)	44.5 (≈ 185 µM)	–
Cn1c2nc(N)nc(=O)c-2cc2ccccc21	13.7 (≈ 60.6 µM)	17.9 (≈ 79.1 µM)	–
CCn1c2nc(N(C)CCO)nc(=O)c-2cc2ccccc21	26.3 (≈ 88.2 µM)	23.5 (≈ 78.8 µM)	–
Cn1c2nc(N3CCCCC3)nc(=O)c-2cc2ccccc21	24.7 (≈ 83.9 µM)	32 (≈ 109 µM)	–
CCn1c2nc(N3CCOCC3)nc(=O)c-2cc2cc(C)ccc21	27.7 (≈ 85.4 µM)	50.8 (≈ 157 µM)	–
CCn1c2nc(N)nc(=O)c-2cc2ccccc21	1.64 (≈ 6.83 µM)	1 (≈ 4.16 µM)	4 (≈ 16.6 µM)
CSc1nc2n(C)c3ccc(C)cc3cc-2c(=O)n1	9.57 (≈ 35.3 µM)	9.27 (≈ 34.2 µM)	–
COc1ccc2c(c1)cc1c(=O)nc(SC)nc-1n2C	9.27 (≈ 32.3 µM)	9.82 (≈ 34.2 µM)	–
COc1ccc2c(c1)cc1c(=O)nc(N3CCOCC3)nc-1n2C	24.5 (≈ 75.1 µM)	38.3 (≈ 117 µM)	–
